Laboratory results taken from ChEMBL document CHEMBL1255448, “The 6-aminoquinolone WC5 inhibits human cytomegalovirus replication at an early stage by interfering with the transactivating activity of viral immediate-early 2 protein” (Antimicrob Agents Chemother, 2010).
Activity calls are given as the source filed them. The calls are words filed in the database; no cut-off is given here. *1 amine or outer side, *2 acyl side, *3 side chain or, on linkers, in order; H or OH if unused. Where a SMILES comes first, the peptide text is derived from it. Bridges are numbered along the chain shown (N, C = ends). Roman numbers before positions name the chains, in order. [ ]: non-standard residue; d: D form. Actinocin(9to1) = Cc1c2oc3c(C)ccc(C(=O)[*:1])c3nc-2c(C(=O)[*:2])c(N)c1=O; NMeV = CN[C@H](C(=O)O)C(C)C; Sar = CNCC(=O)O

Assays:
[1] = Inhibition of human cytomegalovirus DNA polymerase catalytic subunit UL54 assessed as incorporation of [3H]dTTP; set-up: species or system Human betaherpesvirus 5
Procedure, shortened: (§1)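 Filter-based assay with purified baculovirus-expressed UL54 catalytic subunit, alone or with UL44 accessory subunit. Incorporation of [3H]dTTP into poly(dA)-oligo(dT)12-18 template-primer was measured across serial compound dilutions, with FOS as control. Means ± standard deviations from four independent experiments.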

[2] = Inhibition of human cytomegalovirus DNA polymerase catalytic subunit UL54/UL44 assessed as incorporation of [3H]dTTP; set-up: species or system Human betaherpesvirus 5; procedure, shortened: as §1
[3] = test system: Human betaherpesvirus 5; assay: Antiviral activity against 0.1 MOI human cytomegalovirus AD169 infected in human HFF assessed as inhibition of late phase UL55 protein expression after 72 hrs of infection by Western blot analysis; format: functional, organism-based
Procedure, shortened: (§2)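 HFF infected with HCMV AD169 at MOI 0.1 PFU/cell, treated with 50 µM compound or 0.2% DMSO. ActD 5 µg/ml, CHX 75 µg/ml and FOS 750 µM served as controls. Harvests at 24, 48 and 72 h p.i. were lysed in NP-40 buffer, then SDS-PAGE and PVDF blotting. Probes were anti-IE1/IE2 (p72/p86) MAb or anti-UL55, then HRP secondary and ECL. β-actin reprobe was the internal control.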

[4] = test system: Human betaherpesvirus 5; assay: Antiviral activity against human cytomegalovirus AD169 infected in human HFF assessed as inhibition of plaque formation by plaque reduction assay; format: functional, organism-based; conditions: Human betaherpesvirus 5, AD169
Procedure, shortened: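 Plaque reduction against AD169 in HFF. EC50 is the concentration giving 50% inhibition of plaque formation, reported as mean ± SD of at least three independent experiments run in duplicate.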

[5] = Cytotoxicity against human HFF by MTT assay; format: cell-based; conditions: HFF cells
Procedure, shortened: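 Cytotoxicity in HFF was measured by MTT reduction. CC50 is the concentration causing 50% cytotoxicity, reported as mean ± SD of at least three independent experiments run in quadruplicate.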

[6] = Selectivity index, ratio of CC50 for human HFF to EC50 for human cytomegalovirus AD169
Procedure, shortened: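 Selectivity index is CC50 from the HFF MTT assay divided by EC50 from the AD169 plaque reduction assay in HFF.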

[7] = test system: Human betaherpesvirus 5; assay: Antiviral activity against 0.1 MOI human cytomegalovirus AD169 infected in human HFF assessed as inhibition of immediate early phase P72 protein expression after 24 hrs by Western blot analysis; format: functional, organism-based; procedure, shortened: as §2
[8] = test system: Human betaherpesvirus 5; assay: Antiviral activity against 0.1 MOI human cytomegalovirus AD169 infected in human HFF assessed as inhibition of immediate early phase P86 protein expression after 24 hrs by Western blot analysis; format: functional, organism-based; procedure, shortened: as §2
[9] = test system: Human betaherpesvirus 5; assay: Antiviral activity against 0.1 MOI human cytomegalovirus AD169 infected in human HFF assessed as inhibition of early phase UL54 mRNA expression after 16 hrs by RT-PCR analysis
[10] = test system: Human betaherpesvirus 5; assay: Antiviral activity against 0.1 MOI human cytomegalovirus AD169 infected in human HFF assessed as inhibition of early phase UL84 mRNA expression after 16 hrs by RT-PCR analysis
[11] = test system: Human betaherpesvirus 5; assay: Antiviral activity against 0.1 MOI human cytomegalovirus AD169 infected in human HFF assessed as inhibition of immediate early phase mRNA expression after 16 hrs by RT-PCR analysis; format: functional, organism-based
Procedure, shortened: (§3)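 HFF seeded at 6×10^5 per well, infected with AD169 at MOI 0.1 PFU/cell, then given 50 µM drug or 0.2% DMSO. ActD 5 µg/ml, CHX 75 µg/ml and FOS 750 µM served as IE, E and L transcription controls. Total RNA was taken at 16 and 48 h p.i.; 1 µg was reverse-transcribed with random hexamers and MuLV RT. PCR used UL122/UL123 (IE), UL54/UL84 (E) and UL55/UL75 (L) primers with a β-actin control, and products were read on ethidium bromide agarose gels.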

[12] = test system: Human betaherpesvirus 5; assay: Antiviral activity against 0.1 MOI human cytomegalovirus AD169 infected in human HFF assessed as inhibition of early phase mRNA expression after 16 hrs by RT-PCR analysis; format: functional, organism-based; procedure, shortened: as §3
[13] = test system: Human betaherpesvirus 5; assay: Antiviral activity against 0.1 MOI human cytomegalovirus AD169 infected in human HFF assessed as inhibition of late phase mRNA expression after 16 hrs by RT-PCR analysis; format: functional, organism-based; procedure, shortened: as §3
[14] = test system: Human betaherpesvirus 5; assay: Antiviral activity against 0.1 MOI human cytomegalovirus AD169 infected in human HFF assessed as inhibition of immediate early phase mRNA expression after 48 hrs by RT-PCR analysis; format: functional, organism-based; procedure, shortened: as §3
[15] = test system: Human betaherpesvirus 5; assay: Antiviral activity against 0.1 MOI human cytomegalovirus AD169 infected in human HFF assessed as inhibition of early phase mRNA expression after 48 hrs by RT-PCR analysis; format: functional, organism-based; procedure, shortened: as §3
[16] = test system: Human betaherpesvirus 5; assay: Antiviral activity against 0.1 MOI human cytomegalovirus AD169 infected in human HFF assessed as inhibition of viral replication up to 72 hrs post infection; format: functional, organism-based
[17] = test system: Human betaherpesvirus 5; assay: Antiviral activity against 1 MOI human cytomegalovirus AD169 infected in human HFF assessed as virus yield reduction by yield reduction assay; format: functional, organism-based; conditions: Human betaherpesvirus 5, AD169
[18] = test system: Human betaherpesvirus 5; assay: Antiviral activity against 0.1 MOI human cytomegalovirus AD169 infected in human HFF assessed as virus yield reduction by yield reduction assay; format: functional, organism-based; conditions: Human betaherpesvirus 5, AD169
[19] = test system: Human betaherpesvirus 5; assay: Antiviral activity against 0.1 MOI human cytomegalovirus AD169 infected in human U373-MG cells expressing UL54-EGFP reporter assessed as inhibition of EGFP expression after 48 hrs of infection by confocal fluorescence microscopy; format: functional, organism-based; conditions: U-373MG ATCC
Procedure, shortened: (§4)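 Stable U373-MG reporter cells were seeded on coverslips at 3×10^5 per well and infected with AD169 at MOI 0.1 or 0.5. They were then treated with 50 µM drug, 5 µM fomivirsen (also given 1 h before and during infection) or 0.2% DMSO. At 48 h p.i. cells were fixed in 4% paraformaldehyde for 15 min, and EGFP-positive cells were counted by confocal microscopy at 20×.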

[20] = test system: Human betaherpesvirus 5; assay: Antiviral activity against 0.1 MOI human cytomegalovirus AD169 infected in human U373-MG cells expressing UL112/113-EGFP reporter assessed as inhibition of EGFP expression after 48 hrs of infection by confocal fluorescence microscopy; format: functional, organism-based; conditions: U-373MG ATCC; procedure, shortened: as §4

Compound	EC50 [4] [µM]	CC50 [5] [µM]	Selectivity Index [6]	also measured
O=C(NCP(=O)(O)O)OCc1ccccc1 [(BENZYLOXYCARBONYLAMINO)METHYLPHOSPHONIC ACID]	–	–	–	IC50 [1]: 3.1 µM; IC50 [2]: 5.5 µM; inhibition [3]: Active
O=C(O)c1cn(C2CC2)c2cc(N3CCN(c4ccccn4)CC3)ccc2c1=O	5.6	390	70	–
CCOC(=O)c1cn(C2CC2)c2cc(N3CCN(c4ccccn4)CC3)c(N)cc2c1=O	> 50	409	> 8	–
C[C@@H]1C[C@@H]([C@H](O)CC2CC(=O)NC(=O)C2)C(=O)[C@@H](C)C1	–	–	–	inhibition [7]: Active; inhibition [8]: Active; inhibition [9]: Active; inhibition [10]: Active
CC(C)(C)n1cc(C(=O)O)c(=O)c2cc(N)c(N3CCN(c4ccccn4)CC3)cc21	36.7	≥ 475	>=13	–
CC(C)(C)n1cc(C(=O)O)c(=O)c2cc(N)c(N3CCN(c4nc5ccccc5s4)CC3)cc21	0.18	5.8	32	–
Cc1c2oc3c(C)ccc(C(=O)N[C@@H]4C(=O)N[C@H](C(C)C)C(=O)N5CCC[C@H]5C(=O)N(C)CC(=O)N(C)[C@@H](C(C)C)C(=O)O[C@@H]4C)c3nc-2c(C(=O)N[C@@H]2C(=O)N[C@H](C(C)C)C(=O)N3CCC[C@H]3C(=O)N(C)CC(=O)N(C)[C@@H](C(C)C)C(=O)O[C@@H]2C)c(N)c1=O (I: T[dV]P[Sar][NMeV] / II: T[dV]P[Sar][NMeV]; ester I:1-I:C, II:1-II:C; linker I:N-II:N via Actinocin(9to1))	–	–	–	inhibition [11]: inactive; inhibition [12]: inactive; inhibition [13]: inactive; inhibition [14]: inactive; inhibition [15]: inactive
Cn1cc(C(=O)O)c(=O)c2cc(N)c(N3CCN(c4ccccn4)CC3)cc21	0.7	–	77	–
Nc1cc2c(=O)c(C(=O)O)cn(C3CC3)c2cc1N1CCN(c2nc3ccccc3s2)CC1	0.02	–	225	–
Nc1nc2c(ncn2COC(CO)CO)c(=O)[nH]1 [GANCICLOVIR]	1.9	–	289	Activity [16]: inactive; EC90 [17]: 0.8 µM; EC90 [18]: 1 µM
FOMIVIRSEN SODIUM	–	–	–	inhibition [19]: Active; inhibition [20]: Active
